These results are taken from ChEMBL document CHEMBL1125197, “Studies on uricosuric diuretics. 4. Three-dimensional structure-activity relationships and receptor mapping of (aryloxy)acetic acid diuretics” (1991).

This experiment relates to Rattus norvegicus. The experiment can be described thus: Diuretic activity after peroral administration of 100 mg/Kg in rats. Type of experiment: functional, Urine. Put shortly: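 Seven-week-old Wistar–Imamichi rats, fasted 24 h, in groups of five matched for urine output; forced urination before dosing. Oral dose of 100 mg/kg, suspended in physiological saline with 3% gum arabic at 25 mL/kg. Controls received vehicle alone. Animals kept fasted in separate metabolic cages, with urine collected for 6 h. Urine volume expressed as % of control (100%).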
For `O=C(c1cccs1)c1cc2c(c(Cl)c1Cl)OC(C(=O)O)C2` (racemic), the Relative activity was determined as 350%.

Take `O=C(O)C1Oc2c(Cl)cc3c(-c4ccccc4)noc3c2O1` (stereo not drawn): the Relative activity amounted to 160%.

In the case of `CC1(c2ccccc2)Cc2cc(OCC(=O)O)c(Cl)c(Cl)c2C1=O` (racemic) [INDACRINONE], the Relative activity turned out to be 300%.

On to `O=C(O)C1Cc2cc3c(=O)c4ccccc4oc3c(Cl)c2O1` (stereo not drawn), for which the Relative activity was found to be 200%. As for `O=C(O)COc1ccc(C(=O)c2cccs2)c(Cl)c1Cl` [TICRYNAFEN], the figure is 160%. As for `O=C(O)C1Cc2c(c(Cl)c(Cl)c3nc(-c4ccccc4)oc23)O1` (stereo not drawn), the figure is 450%; as for `O=C(O)C1Oc2cc3c(-c4ccccc4)noc3c(Cl)c2O1` (stereo not drawn), 450%. For `O=C(O)COc1cc2oc3ccccc3c(=O)c2cc1Cl` the value was 200%; for `O=C(O)C1Cc2cc(-c3noc4ccccc34)c(Cl)c(Cl)c2O1` (stereo not drawn), 300%; for `C[C@]1(c2ccccc2)Cc2cc(OCC(=O)O)c(Cl)c(Cl)c2C1=O`, 350%. As for `O=C(O)C1Cc2c(c(Cl)cc3c(-c4ccccc4)noc23)O1` (stereo not drawn), the Relative activity turned out to be 120%.

For the compound `O=C(c1cccs1)c1cc2c(c(Cl)c1Cl)O[C@H](C(=O)O)C2`, the Relative activity amounted to 400%. As to `O=C(O)C1Cc2cc3c(-c4ccccc4)noc3c(Cl)c2O1` (stereo not drawn), the Relative activity was determined as 300%. For `O=C(O)C1Cc2c(c(Cl)cc3c(=O)c4ccccc4oc23)O1` (stereo not drawn) the value was 300%; for `C[C@@]1(c2ccccc2)Cc2cc(OCC(=O)O)c(Cl)c(Cl)c2C1=O`, 200%. For `O=C(c1cccs1)c1cc2c(c(Cl)c1Cl)O[C@@H](C(=O)O)C2` the value was less than 100%; for `O=C(O)COc1ccc2c(-c3ccccc3F)noc2c1Cl`, 250%; for `O=C(O)COc1cc2c(=O)c3ccccc3oc2cc1Cl`, 200%.
